Experiment [1] concerns ERL2^LRR. Briefly: Pull-down assay with 6xHis-tagged ERL2^LRR. Type of experiment: binding, Arabidopsis. Conditions: Ni resin, SDS-PAGE, Coomassie blue; without TMM^LRR. Put shortly: (§1)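 Purified C-terminal 6xHis-tagged receptor LRR, from High Five cells, was mixed with excess EPF-family peptide and Ni resin for 30 min on ice. The resin was washed four times in 25 mM Tris pH 8.0, 250 mM NaCl, 15 mM imidazole, then heated 5 min at 100°C in SDS loading buffer. Bound protein was detected by SDS-PAGE with Coomassie staining.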

Experiment [2] relates to ERL1^LRR. Description: Pull-down assay with 6xHis-tagged ERL1^LRR. Type of experiment: binding, Arabidopsis. Conditions: Ni resin, SDS-PAGE, Coomassie blue; without TMM^LRR. The essentials:
as §1

The test system of experiment [3] is ERL1^LRR. Description: Gel filtration assay with ERL1^LRR. Conditions: 10 mM Bis-Tris pH 6.0, 100 mM NaCl; incubated 30 min at 4°C. Type of experiment: binding, Arabidopsis. Put shortly: (§2)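 LRR ectodomains were expressed in High Five insect cells by baculovirus at 22°C; for complexes, the ERf and TMM viruses were added together. Protein was purified from the supernatant by Ni-NTA and then size exclusion. Receptor and EPF-family peptide were mixed, held 30 min at 4°C, then run on Superdex 200 in 10 mM Bis-Tris pH 6.0, 100 mM NaCl. Fractions were analysed by SDS-PAGE with Coomassie staining.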
A general note: In gel filtration, larger molecules generally elute earlier.

Experiment [4] deals with ER^LRR. Description: Gel filtration assay with ER^LRR. It is filed as binding, Arabidopsis. The settings on record: 10 mM Bis-Tris pH 6.0, 100 mM NaCl; incubated 30 min at 4°C. The essentials:
as §2

The subject of experiment [5] is ER^LRR. Briefly: Pull-down assay with 6xHis-tagged ER^LRR. It is filed as binding, Arabidopsis. The settings on record: Ni resin, SDS-PAGE, Coomassie blue; without TMM^LRR. Put shortly: as §1
Experiment [6] concerns ERL2^LRR. Briefly: Gel filtration assay with ERL2^LRR. Type of experiment: binding, Arabidopsis. Conditions: 10 mM Bis-Tris pH 6.0, 100 mM NaCl; incubated 30 min at 4°C. The essentials:
as §2

Experiment [7] concerns ERL1^LRR. Description: Biochemical assay of EPFL8 interaction. It is filed as binding, Arabidopsis. Conditions: Supplemental Fig. S11.
The test system of experiment [8] is ERL1^LRR–TMM^LRR complex. Briefly: Gel filtration assay with ERL1^LRR–TMM^LRR complex. Type of experiment: binding, Arabidopsis. Conditions: 10 mM Bis-Tris pH 6.0, 100 mM NaCl; incubated 30 min at 4°C. Put shortly: as §2
Experiment [9] has as its system ERL1^LRR–TMM^LRR complex. Description: Ligand competition assay, ERL1^LRR–TMM^LRR. It is filed as binding, Arabidopsis. The settings on record: 10 µM EPF2-6xHis or EPF1-6xHis, increasing concentrations of EPFL9, 1 h at 4°C. Put shortly: (§3)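 The ERf–TMM LRR complex was coexpressed in High Five cells and purified by Ni-NTA and gel filtration. It was incubated with 10 µM His-tagged EPF peptide, with or without varying concentrations of competing peptide, for 1 h at 4°C with gentle agitation. The mixture was then passed over Ni beads and washed four times. Eluate was boiled 5 min at 100°C in SDS loading buffer and read by SDS-PAGE with Coomassie staining.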

Experiment [10] has as its system ER^LRR–TMM^LRR complex. Briefly: Ligand competition assay, ER^LRR–TMM^LRR. Type of experiment: binding, Arabidopsis. Conditions: 10 µM EPF2-6xHis or EPF1-6xHis, increasing concentrations of EPFL9, 1 h at 4°C. Put shortly:
as §3

In experiment [11] the target is T1, ERL1^LRR–TMM^LRR complex (Arabidopsis thaliana, UniProt C0LGW6;Q9SSD1).
T1 sequence 1: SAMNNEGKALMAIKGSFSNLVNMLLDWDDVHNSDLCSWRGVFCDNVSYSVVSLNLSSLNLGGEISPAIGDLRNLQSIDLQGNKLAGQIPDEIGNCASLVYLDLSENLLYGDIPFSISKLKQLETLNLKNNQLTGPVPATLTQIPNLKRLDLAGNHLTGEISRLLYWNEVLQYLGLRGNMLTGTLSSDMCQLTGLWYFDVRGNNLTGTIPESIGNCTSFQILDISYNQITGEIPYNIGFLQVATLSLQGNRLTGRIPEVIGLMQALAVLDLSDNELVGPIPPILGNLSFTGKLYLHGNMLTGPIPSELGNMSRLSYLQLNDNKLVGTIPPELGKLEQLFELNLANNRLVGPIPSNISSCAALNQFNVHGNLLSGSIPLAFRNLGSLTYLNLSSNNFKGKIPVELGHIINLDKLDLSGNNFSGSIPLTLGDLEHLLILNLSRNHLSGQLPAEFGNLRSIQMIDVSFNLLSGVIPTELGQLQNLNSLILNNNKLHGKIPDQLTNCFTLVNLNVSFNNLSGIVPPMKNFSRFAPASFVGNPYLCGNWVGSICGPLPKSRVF
T1 sequence 2: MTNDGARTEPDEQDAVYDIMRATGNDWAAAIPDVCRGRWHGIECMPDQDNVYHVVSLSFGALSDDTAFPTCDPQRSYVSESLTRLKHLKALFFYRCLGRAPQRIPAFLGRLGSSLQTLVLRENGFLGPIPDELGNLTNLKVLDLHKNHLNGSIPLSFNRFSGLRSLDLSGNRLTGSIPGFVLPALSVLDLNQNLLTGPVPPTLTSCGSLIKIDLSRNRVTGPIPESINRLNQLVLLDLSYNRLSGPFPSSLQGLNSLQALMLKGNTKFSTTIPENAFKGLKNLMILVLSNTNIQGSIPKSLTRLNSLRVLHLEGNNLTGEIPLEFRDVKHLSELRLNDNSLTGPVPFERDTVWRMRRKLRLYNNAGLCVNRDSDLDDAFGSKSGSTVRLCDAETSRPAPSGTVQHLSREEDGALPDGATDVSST
Description: ITC. (In ITC the heat of successive injections is recorded.)

The target of experiment [12] is T2, ERL1^LRR, extracellular LRR domain of ER-LIKE1 (ERL1) (Arabidopsis thaliana, UniProt C0LGW6 24-580).
T2 sequence: T1 sequence 1
Description: ITC.

For experiment [13], the target named is T3, ER^LRR–TMM^LRR complex (Arabidopsis thaliana, UniProt Q42371;Q9SSD1).
T3 sequence 1: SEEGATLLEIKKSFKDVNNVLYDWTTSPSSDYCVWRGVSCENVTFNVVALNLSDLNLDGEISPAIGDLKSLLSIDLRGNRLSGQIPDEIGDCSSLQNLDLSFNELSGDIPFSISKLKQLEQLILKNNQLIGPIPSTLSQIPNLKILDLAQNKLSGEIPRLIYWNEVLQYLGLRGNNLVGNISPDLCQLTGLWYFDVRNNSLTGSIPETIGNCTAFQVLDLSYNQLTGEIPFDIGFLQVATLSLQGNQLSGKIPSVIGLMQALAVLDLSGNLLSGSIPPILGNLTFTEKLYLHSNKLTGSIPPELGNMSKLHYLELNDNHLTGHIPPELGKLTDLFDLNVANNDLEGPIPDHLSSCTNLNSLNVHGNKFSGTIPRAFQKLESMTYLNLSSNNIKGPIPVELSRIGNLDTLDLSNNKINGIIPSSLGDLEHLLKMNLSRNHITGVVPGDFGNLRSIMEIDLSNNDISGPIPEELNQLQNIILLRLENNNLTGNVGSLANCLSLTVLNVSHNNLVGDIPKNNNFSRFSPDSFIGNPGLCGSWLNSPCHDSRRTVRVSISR
T3 sequence 2: T1 sequence 2
Description: pull-down.

For experiment [14], the target named is T4, ER^LRR, extracellular LRR domain of ERECTA (ER) (Arabidopsis thaliana, UniProt Q42371 24-580).
T4 sequence: T3 sequence 1
Briefly: SEC.

The target in experiment [15] is T2, ERL1^LRR, extracellular LRR domain of …. Description: SEC.
Experiment [16] deals with T5, ERL2^LRR, extracellular LRR domain of ERL2 (Arabidopsis thaliana, UniProt Q6XAT2 28-580).
T5 sequence: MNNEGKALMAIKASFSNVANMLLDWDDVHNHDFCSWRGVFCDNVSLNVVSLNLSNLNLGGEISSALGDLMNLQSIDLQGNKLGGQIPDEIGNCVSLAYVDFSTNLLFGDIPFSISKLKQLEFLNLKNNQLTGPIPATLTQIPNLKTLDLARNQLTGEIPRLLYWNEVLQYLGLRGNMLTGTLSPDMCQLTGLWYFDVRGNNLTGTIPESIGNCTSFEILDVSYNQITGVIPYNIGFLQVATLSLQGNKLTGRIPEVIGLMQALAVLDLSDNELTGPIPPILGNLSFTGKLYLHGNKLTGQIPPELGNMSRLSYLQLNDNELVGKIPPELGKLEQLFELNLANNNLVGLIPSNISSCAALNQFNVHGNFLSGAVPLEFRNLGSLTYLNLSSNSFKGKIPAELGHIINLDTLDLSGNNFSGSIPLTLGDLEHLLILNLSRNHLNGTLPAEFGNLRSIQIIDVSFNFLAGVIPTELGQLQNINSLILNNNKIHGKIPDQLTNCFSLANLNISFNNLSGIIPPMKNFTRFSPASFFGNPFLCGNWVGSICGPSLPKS
Briefly: pull-down.

The target of experiment [17] is T4, ER^LRR, extracellular LRR domain of …. Briefly: pull-down.
In experiment [18] the target is T2, ERL1^LRR, extracellular LRR domain of …. Description: pull-down.

The text below walks through data of PMC5458759 (Genes & Development, 2017).

The term Kd denotes the concentration at which binding is half-saturated. Read a low Kd as tighter binding. The term stoichiometry N denotes a count of units in the complex or per binding partner.

On to “EPFL4: EPF family growth regulatory peptide, residues 59–109 (PGSSPPTCRSKCGKCQPCKPVHVPIQPGLSMPLEYYPEAWRCKCGNKLFMP)”, for which the “interaction with ERL2^LRR in pull-down” value in [1] is recorded as “interacted strongly”. Further, the “interaction with ERL1^LRR in pull-down” value in experiment [2] was “interacted strongly”. In addition, in experiment [3], the “interaction with ERL1^LRR alone in gel filtration” value is reported as “interacted strongly”. In experiment [4], the “interaction with ER^LRR alone in gel filtration” value is given as “interacted strongly”. In experiment [5], the “interaction with ER^LRR in pull-down” value was “interacted strongly”. Moreover, the “interaction with ERL2^LRR alone in gel filtration” value in experiment [6] was “interacted strongly”.

Take “EPFL8: EPF family peptide, residues 46–99 (MGSEPPVCATKCRNCKPCLPYLFDIRGAHDDDDDSEPYYPVKWICRCRDRVFEP)”: the “interaction with ERL1^LRR in the absence of TMM^LRR” value in experiment [7] is listed as “interacted”.

As to “EPFL9: EPF family peptide, residues 58–102, promotes stomatal development (IGSTAPTCTYNECRGCRYKCRAEQVPVEGNDPINSAYHYRCVCHR)”, the “interaction with ERL1^LRR alone in gel filtration” value in experiment [3] is reported as “weak interaction”. Moreover, in experiment [8], the “interaction with ERL1^LRR–TMM^LRR in gel filtration (comigration)” value is “much more EPFL9 was shifted to a higher-molecular-weight species and comigrated with the complex”. Moreover, in experiment [9], the “competition: amount of ERL1^LRR–TMM^LRR pulled down by EPF2 or EPF1” value was “gradually decreased the amount”. Moreover, the “competition: amount of ER^LRR–TMM^LRR pulled down by EPF2 or EPF1” value in experiment [10] is “gradually decreased the amount”.

Consider IGSTAPTCTYNECRGCRYKCRAEQVPVEGNDPINSAYHYRCVCHR [EPFL9 (STOMAGEN) peptide, residues 58–102], for which binding in [11] was characterised by a dissociation constant (Kd) of 4 µM. For the same molecule, the “fold lower affinity than for ERL1^LRR–TMM^LRR” value in [12] is approximately 10 fold. Further, the binding result in [13] was “binds”.

B1: TMM^LRR, extracellular LRR domain of TOO MANY MOUTHS (TMM) (domain or fragment)
chain: T1 sequence 2
As for B1, the “stoichiometry N” value in experiment [14] and in experiment [15] was approximately 1 throughout.

B2: EPFL6 (CHALLAH, CHAL) peptide, residues 106–156 (peptide)
chain: LGSSPPRCSSKCGRCTPCKPVHVPVPPGTPVTAEYYPEAWRCKCGNKLYMP
As for B2, the binding result in experiment [11], in [16], in experiment [17] and in experiment [18] was “binds” throughout.
